{
  "source": "ChEMBL document CHEMBL4837218",
  "about": "“Synthesis and in vitro antitumour activity of 4(R)-methyl-3-O-phosphonomethyl-α-l-threose nucleosides” (Eur J Med Chem, 2021)",
  "key": {"MCF7 [1]": {"system": "MCF7", "assay": "Induction of mitochondrial membrane potential loss in human MCF7 cells assessed as green fluorescence intensity at 2 uM measured after 48 hrs by JC1 staining-based flow cytometry analysis (reference value: 8.1 %)", "type": "functional"}, "MDA-MB-231 [2]": {"system": "MDA-MB-231", "assay": "Induction of DNA damage in human MDA-MB-231 cells assessed as increase in ATM protein expression at 3 to 9 uM measured after 48 hrs by western blot analysis", "type": "functional, cell-based", "conditions": "dose 3-9 µM", "outline": "(§1)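 Cells exposed to graded concentrations for 48 h, then proteins extracted. Run on SDS-PAGE (5–15% gels) and transferred to nitrocellulose. Blocked 2 h in 5% nonfat milk in PBS/0.1% Tween 20, primary antibody overnight at 4 °C, biotin-conjugated secondary 1 h. Visualized on X-ray film with densitometric quantitation; three independent experiments.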"}, "MCF7 [3]": {"system": "MCF7", "assay": "Antiproliferative activity against human MCF7 cells assessed as reduction in cell viability at 0.06 to 16 uM measured after 24 to 72 hrs by MTT assay", "type": "functional, cell-based", "conditions": "dose 0.06-16 µM, time 24-72 hrs", "outline": "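MTT viability time course on the breast cancer cells with increasing compound concentrations for 24, 48 and 72 h. Cells seeded at 3000/well and allowed 12 h before treatment. MTT (5 mg/mL solution) applied for 4 h, crystals dissolved in DMSO, absorbance read at 570/630 nm. Viability expressed relative to untreated cells.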"}, "MCF7 [4]": {"system": "MCF7", "assay": "Induction of apoptosis in human MCF7 cells assessed as increase in cleaved caspase 3 protein expression at 1 to 4 uM measured after 48 hrs by western blot analysis", "type": "functional, cell-based", "conditions": "dose 1-4 µM", "outline": "(§2)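 MCF-7 and MDA-MB-231 breast cancer cells treated 48 h with a concentration series, then lysed for protein. SDS-PAGE on 5–15% gels, transfer to nitrocellulose. Blocked 2 h in 5% nonfat milk/PBS-0.1% Tween 20, primary antibodies overnight at 4 °C, biotin-conjugated secondary 1 h. X-ray film detection with densitometric quantification.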"}, "MCF7 [5]": {"system": "MCF7", "assay": "Cell cycle arrest in human MCF7 cells assessed as accumulation at G1 phase at 1 uM measured after 48 hrs by propidium iodide staining based flow cytometry (reference value: 70.09 %)", "type": "functional"}, "MDA-MB-231 [6]": {"system": "MDA-MB-231", "assay": "Induction of mitochondrial membrane potential loss in human MDA-MB-231 cells assessed as red fluorescence intensity at 3 uM measured after 48 hrs by JC1 staining-based flow cytometry analysis (reference value: 99.2 %)", "type": "functional"}, "MCF7 [7]": {"system": "MCF7", "assay": "Induction of mitochondrial membrane potential loss in human MCF7 cells assessed as red fluorescence intensity at 4 uM measured after 48 hrs by JC1 staining-based flow cytometry analysis (reference value: 91.9%)", "type": "functional"}, "MCF7 [8]": {"system": "MCF7", "assay": "Induction of apoptosis in human MCF7 cells assessed as late apoptotic cells at 4 uM measured after 48 hrs in presence of cdc25c inhibitor, NSC663284 by AnnexinV-FITC/PI staining based flow cytometry (reference value: 4.9%)", "type": "functional"}, "MDA-MB-231 [9]": {"system": "MDA-MB-231", "assay": "Inhibition of PI3K/AKT signalling pathway in human MDA-MB-231 cells assessed as downregulation of 85ap-PI3K expression at 3 to 9 uM measured after 48 hrs by Western blot analysis", "type": "cell-based", "conditions": "dose 3-9 µM", "outline": "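After 48 h exposure to compound at several concentrations, cells collected and proteins extracted. SDS-PAGE on 5–15% gels, transfer to nitrocellulose, blocking 2 h in 5% nonfat milk in PBS/0.1% Tween 20, primary antibodies overnight at 4 °C, biotin-conjugated secondary 1 h. Detection on X-ray film; band densitometry.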"}, "MCF7 [10]": {"system": "MCF7", "assay": "Cell cycle arrest in human MCF7 cells assessed as accumulation at S phase at 4 uM measured after 48 hrs by propidium iodide staining based flow cytometry (reference value: 25.34 %)", "type": "functional"}, "MDA-MB-231 [11]": {"system": "MDA-MB-231", "assay": "Induction of apoptosis in human MDA-MB-231 cells assessed as increase in cleaved caspase 9 protein expression at 3 to 9 uM measured after 48 hrs by western blot analysis", "type": "functional, cell-based", "conditions": "dose 3-9 µM", "outline": "as §2"}, "MCF7 [12]": {"system": "MCF7", "assay": "Induction of apoptosis in human MCF7 cells assessed as reduction in Mcl-1 protein expression at 1 to 4 uM measured after 48 hrs by western blot analysis", "type": "functional, cell-based", "conditions": "dose 1-4 µM", "outline": "as §2"}, "MDA-MB-231 [13]": {"system": "MDA-MB-231", "assay": "Induction of apoptosis in human MDA-MB-231 cells assessed as increase in cleaved caspase 7 protein expression at 9 uM measured after 48 hrs in presence of cdc25c inhibitor, NSC663284 by western blot analysis", "type": "functional, cell-based", "outline": "(§3)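 Four arms per cell line: untreated, test compound, 0.3 µM NSC663284 alone, and combination. Proteins harvested after 48 h and resolved by SDS-PAGE on 5–15% gels, transferred to nitrocellulose. Blocked 2 h in milk/PBS-Tween, primary antibodies overnight at 4 °C, biotin-conjugated secondary. Read on X-ray film with densitometry.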"}, "MDA-MB-231 [14]": {"system": "MDA-MB-231", "assay": "Induction of G2/M phase cell cycle arrest in human MDA-MB-231 cells assessed as decrease in p-cdc2 protein expression at 3 to 9 uM measured after 48 hrs by western blot analysis", "type": "functional, cell-based", "conditions": "dose 3-9 µM", "outline": "as §1"}, "SW-620": {"system": "SW-620", "assay": "Antiproliferative activity against human SW-620 cells assessed as cell growth inhibition measured after 72 hrs by MTT assay", "type": "functional, cell-based", "conditions": "SW-620, 72 h", "outline": "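Cells seeded at 3000 exponentially growing cells/well and incubated 12 h at 37 °C. Medium then replaced with fresh medium containing graded compound concentrations for 72 h; 5-FU positive control. MTT (5 mg/mL solution) added for 4 h, formazan dissolved in DMSO, absorbance read at 570 nm (reference 630 nm). Relative percentage inhibition of viable cells calculated; IC50 reported as mean ± standard deviation.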"}, "MCF7 [15]": {"system": "MCF7", "assay": "Induction of apoptosis in human MCF7 cells assessed as increase in cleaved PARP protein expression at 4 uM measured after 48 hrs in presence of cdc25c inhibitor, NSC663284 by western blot analysis", "type": "functional, cell-based", "outline": "as §3"}, "MCF7 [16]": {"system": "MCF7", "assay": "Cell cycle arrest in human MCF7 cells assessed as accumulation at G2/M phase at 1 uM measured after 48 hrs by propidium iodide staining based flow cytometry (reference value: 0.01 %)", "type": "functional"}, "MDA-MB-231 [17]": {"system": "MDA-MB-231", "assay": "Induction of apoptosis in human MDA-MB-231 cells assessed as late apoptotic cells at 9 uM measured after 48 hrs in presence of cdc25c inhibitor, NSC663284 by AnnexinV-FITC/PI staining based flow cytometry (reference value: 8.3%)", "type": "functional"}, "MDA-MB-231 [18]": {"system": "MDA-MB-231", "assay": "Induction of G2/M phase cell cycle arrest in human MDA-MB-231 cells assessed as upregulation of p-cdc25c protein expression at 9 uM measured after 48 hrs in presence of cdc25c inhibitor, NSC663284 by western blot analysis", "type": "functional, cell-based"}, "MCF7 [19]": {"system": "MCF7", "assay": "Cell cycle arrest in human MCF7 cells assessed as accumulation at S phase at 2 uM measured after 48 hrs by propidium iodide staining based flow cytometry (reference value: 25.34 %)", "type": "functional"}, "MDA-MB-231 [20]": {"system": "MDA-MB-231", "assay": "Induction of G2/M phase cell cycle arrest in human MDA-MB-231 cells assessed as upregulation of cdc25c protein expression at 9 uM measured after 48 hrs in presence of cdc25c inhibitor, NSC663284 by western blot analysis", "type": "functional, cell-based"}, "MDA-MB-231 [21]": {"system": "MDA-MB-231", "assay": "Induction of mitochondrial membrane potential loss in human MDA-MB-231 cells assessed as green fluorescence intensity at 6 uM measured after 48 hrs by JC1 staining-based flow cytometry analysis (reference value: 0.8 %)", "type": "functional"}, "MDA-MB-231 [22]": {"system": "MDA-MB-231", "assay": "Induction of apoptosis in human MDA-MB-231 cells assessed as increase in Bad protein expression at 3 to 9 uM measured after 48 hrs by western blot analysis", "type": "functional, cell-based", "conditions": "dose 3-9 µM", "outline": "as §2"}},
  "note": "Active and inactive are the calls of the source. The rule behind the calls is not given here.",
  "data": [
    {"smiles": "C[C@H]1O[C@@H](n2cnc3c(N)nc(F)nc32)[C@H](O)[C@H]1OCP(=O)([O-])[O-].[Na+].[Na+]", "values": [
      {"measurement": "Activity", "setting": "MCF7 [1]", "value": 32.8, "unit": "%"},
      {"measurement": "Activity", "setting": "MDA-MB-231 [2]", "value": "Active"},
      {"measurement": "Activity", "setting": "MCF7 [3]", "value": "Active"},
      {"measurement": "Activity", "setting": "MCF7 [4]", "value": "Active"},
      {"measurement": "Activity", "setting": "MCF7 [5]", "value": 63.54, "unit": "%"},
      {"measurement": "Activity", "setting": "MDA-MB-231 [6]", "value": 98.6, "unit": "%"},
      {"measurement": "Activity", "setting": "MCF7 [7]", "value": 41.9, "unit": "%"},
      {"measurement": "Activity", "setting": "MCF7 [8]", "value": 5.2, "unit": "%"},
      {"measurement": "inhibition", "setting": "MDA-MB-231 [9]", "value": "Active"},
      {"measurement": "Activity", "setting": "MCF7 [10]", "value": 31.16, "unit": "%"},
      {"measurement": "Activity", "setting": "MDA-MB-231 [11]", "value": "Active"},
      {"measurement": "Activity", "setting": "MCF7 [12]", "value": "Active"},
      {"measurement": "Activity", "setting": "MDA-MB-231 [13]", "value": "inactive"},
      {"measurement": "Activity", "setting": "MDA-MB-231 [14]", "value": "Active"},
      {"measurement": "IC50", "setting": "SW-620", "value": 6.62, "unit": "µM"},
      {"measurement": "Activity", "setting": "MCF7 [15]", "value": "inactive"},
      {"measurement": "Activity", "setting": "MCF7 [16]", "value": 16.26, "unit": "%"},
      {"measurement": "Activity", "setting": "MDA-MB-231 [17]", "value": 3.2, "unit": "%"},
      {"measurement": "Activity", "setting": "MDA-MB-231 [18]", "value": "inactive"},
      {"measurement": "Activity", "setting": "MCF7 [19]", "value": 38.69, "unit": "%"},
      {"measurement": "Activity", "setting": "MDA-MB-231 [20]", "value": "inactive"},
      {"measurement": "Activity", "setting": "MDA-MB-231 [21]", "value": 36.2, "unit": "%"},
      {"measurement": "Activity", "setting": "MDA-MB-231 [22]", "value": "Active"}
    ]}
  ]
}
